Reference: ChEMBL document CHEMBL5724801, “EUbOPEN Chemogenomics Library - Multiplex” (2024)
Where “and” joins values, the source holds several entries; their conditions need not be identical. Identical values can stand only once.

System: HEK-293T
Assay: Multiplex assay against HEK293T
Format: toxicity, cell-based
Conditions: human
Method in brief: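 Live cells were stained at seeding with Hoechst33342, BioTracker Green Microtubule Cytoskeleton Dye, MitoTracker Red and Annexin V Alexa Fluor 680. Following compound addition, they were imaged on a CQ1 microscope at 37°C and 5% CO2 and gated by CellPathfinder machine learning into Hoechst high-intensity objects or normal cells, with normal cells split into healthy, pyknosed or fragmented nuclei and pyknosed cells into mitotic or apoptotic. Tubulin, mitochondrial-mass and membrane-permeability phenotypes are per cents of healthy-nucleus cells.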

[1] = 12 h, 1 µM, compound concentration 1 uM
[2] = 12 h, 10 µM, compound concentration 10 uM
[3] = 24 h, 1 µM, compound concentration 1 uM
[4] = 24 h, 10 µM, compound concentration 10 uM
[5] = 48 h, 1 µM, compound concentration 1 uM
[6] = 48 h, 10 µM, compound concentration 10 uM

Cl.Cl.OCCOCCN1CCN(C(c2ccccc2)c2ccc(Cl)cc2)CC1 (stereo not given) [HYDROXYZINE HYDROCHLORIDE]
Population Apoptotic (%) [1]: 34% and 70%
Population Fragmented Nuclei (%) [1]: 7% and 5%
Population Healthy Nuclei (%) [1]: 79% and 84%
Population Hoechst High Intensity Objects (%) [1]: 6% and 9%
Population Membrane Permeable-Phenotype (%) [1]: 0%
Population Mitochondria Different-Phenotype (%) [1]: 48% and 58%
Population Mitotic Cells (%) [1]: 66% and 29%
Population Normal (%) [1]: 93% and 90%
Population Pyknosed Nuclei (%) [1]: 13% and 9%
Population Tubulin-Different-Phenotype (%) [1]: 24% and 28%
Total Cell Count [1]: 394 and 362
Population Apoptotic (%) [2]: 49% and 68%
Population Fragmented Nuclei (%) [2]: 8% and 6%
Population Healthy Nuclei (%) [2]: 71% and 73%
Population Hoechst High Intensity Objects (%) [2]: 11% and 19%
Population Membrane Permeable-Phenotype (%) [2]: 0% and 1%
Population Mitochondria Different-Phenotype (%) [2]: 71% and 83%
Population Mitotic Cells (%) [2]: 50% and 31%
Population Normal (%) [2]: 88% and 80%
Population Pyknosed Nuclei (%) [2]: 19% and 20%
Population Tubulin-Different-Phenotype (%) [2]: 65% and 59%
Total Cell Count [2]: 354 and 327
Population Apoptotic (%) [3]: 22% and 43%
Population Fragmented Nuclei (%) [3]: 10% and 11%
Population Healthy Nuclei (%) [3]: 78%
Population Membrane Permeable-Phenotype (%) [3]: 0%
Population Mitochondria Different-Phenotype (%) [3]: 34% and 41%
Population Mitotic Cells (%) [3]: 77% and 56%
Population Normal (%) [3]: 97% and 86%
Population Pyknosed Nuclei (%) [3]: 11% and 9%
Population Tubulin-Different-Phenotype (%) [3]: 22% and 17%
Total Cell Count [3]: 566 and 481
Population Apoptotic (%) [4]: 29% and 59%
Population Fragmented Nuclei (%) [4]: 10% and 8%
Population Healthy Nuclei (%) [4]: 74% and 71%
Population Hoechst High Intensity Objects (%) [4]: 8% and 22%
Population Membrane Permeable-Phenotype (%) [4]: 0%
Population Mitochondria Different-Phenotype (%) [4]: 55% and 72%
Population Mitotic Cells (%) [4]: 70% and 40%
Population Normal (%) [4]: 91% and 77%
Population Pyknosed Nuclei (%) [4]: 15% and 19%
Population Tubulin-Different-Phenotype (%) [4]: 49% and 43%
Total Cell Count [4]: 472 and 383
Population Apoptotic (%) [5]: 23% and 46%
Population Fragmented Nuclei (%) [5]: 14%
Population Healthy Nuclei (%) [5]: 79%
Population Hoechst High Intensity Objects (%) [5]: 1% and 3%
Population Membrane Permeable-Phenotype (%) [5]: 1% and 0%
Population Mitochondria Different-Phenotype (%) [5]: 19%
Population Mitotic Cells (%) [5]: 76% and 53%
Population Normal (%) [5]: 98% and 96%
Population Pyknosed Nuclei (%) [5]: 5% and 6%
Population Tubulin-Different-Phenotype (%) [5]: 14% and 12%
Total Cell Count [5]: 932 and 676
Population Apoptotic (%) [6]: 38% and 60%
Population Fragmented Nuclei (%) [6]: 14% and 15%
Population Healthy Nuclei (%) [6]: 76% and 72%
Population Hoechst High Intensity Objects (%) [6]: 6% and 16%
Population Membrane Permeable-Phenotype (%) [6]: 0%
Population Mitochondria Different-Phenotype (%) [6]: 45% and 53%
Population Mitotic Cells (%) [6]: 61% and 40%
Population Normal (%) [6]: 93% and 83%
Population Pyknosed Nuclei (%) [6]: 9% and 12%
Population Tubulin-Different-Phenotype (%) [6]: 35%
Total Cell Count [6]: 627 and 539

CN(C)C(=O)Cn1cc(-c2ccc(-c3cncc4ccccc34)cc2)cn1
Population Apoptotic (%) [1]: 52% and 40%
Population Fragmented Nuclei (%) [1]: 5% and 4%
Population Healthy Nuclei (%) [1]: 81% and 80%
Population Hoechst High Intensity Objects (%) [1]: 7% and 2%
Population Membrane Permeable-Phenotype (%) [1]: 0%
Population Mitochondria Different-Phenotype (%) [1]: 50% and 58%
Population Mitotic Cells (%) [1]: 47% and 59%
Population Normal (%) [1]: 92% and 97%
Population Pyknosed Nuclei (%) [1]: 12% and 14%
Population Tubulin-Different-Phenotype (%) [1]: 35% and 23%
Total Cell Count [1]: 411 and 337
Population Apoptotic (%) [2]: 48% and 69%
Population Fragmented Nuclei (%) [2]: 8%
Population Healthy Nuclei (%) [2]: 73% and 76%
Population Membrane Permeable-Phenotype (%) [2]: 0%
Population Mitochondria Different-Phenotype (%) [2]: 65% and 69%
Population Mitotic Cells (%) [2]: 51% and 30%
Population Normal (%) [2]: 93% and 80%
Population Pyknosed Nuclei (%) [2]: 17% and 15%
Population Tubulin-Different-Phenotype (%) [2]: 47% and 43%
Total Cell Count [2]: 264 and 321
Population Apoptotic (%) [3]: 47% and 40%
Population Fragmented Nuclei (%) [3]: 10% and 6%
Population Healthy Nuclei (%) [3]: 79% and 82%
Population Hoechst High Intensity Objects (%) [3]: 6% and 7%
Population Membrane Permeable-Phenotype (%) [3]: 0%
Population Mitochondria Different-Phenotype (%) [3]: 38% and 45%
Population Mitotic Cells (%) [3]: 52% and 60%
Population Normal (%) [3]: 93% and 92%
Population Pyknosed Nuclei (%) [3]: 10%
Population Tubulin-Different-Phenotype (%) [3]: 24% and 23%
Total Cell Count [3]: 498 and 355
Population Apoptotic (%) [4]: 48% and 45%
Population Fragmented Nuclei (%) [4]: 9% and 10%
Population Healthy Nuclei (%) [4]: 75%
Population Hoechst High Intensity Objects (%) [4]: 6% and 14%
Population Membrane Permeable-Phenotype (%) [4]: 0%
Population Mitochondria Different-Phenotype (%) [4]: 65% and 53%
Population Mitotic Cells (%) [4]: 51% and 54%
Population Normal (%) [4]: 93% and 85%
Population Pyknosed Nuclei (%) [4]: 14% and 13%
Population Tubulin-Different-Phenotype (%) [4]: 44% and 30%
Total Cell Count [4]: 283 and 362
Population Apoptotic (%) [5]: 35% and 60%
Population Fragmented Nuclei (%) [5]: 19% and 11%
Population Healthy Nuclei (%) [5]: 74% and 82%
Population Hoechst High Intensity Objects (%) [5]: 8% and 5%
Population Membrane Permeable-Phenotype (%) [5]: 1% and 0%
Population Mitochondria Different-Phenotype (%) [5]: 40% and 32%
Population Mitotic Cells (%) [5]: 64% and 39%
Population Normal (%) [5]: 91% and 94%
Population Pyknosed Nuclei (%) [5]: 6% and 5%
Population Tubulin-Different-Phenotype (%) [5]: 25% and 17%
Total Cell Count [5]: 554 and 430
Population Apoptotic (%) [6]: 66% and 59%
Population Fragmented Nuclei (%) [6]: 23%
Population Healthy Nuclei (%) [6]: 63% and 70%
Population Hoechst High Intensity Objects (%) [6]: 11% and 8%
Population Membrane Permeable-Phenotype (%) [6]: 0%
Population Mitochondria Different-Phenotype (%) [6]: 56% and 43%
Population Mitotic Cells (%) [6]: 33% and 40%
Population Normal (%) [6]: 88% and 91%
Population Pyknosed Nuclei (%) [6]: 12% and 6%
Population Tubulin-Different-Phenotype (%) [6]: 30% and 23%
Total Cell Count [6]: 379 and 429
